Hck-Nef inh: blocks Nef-activated human Hck kinase; P08631; Recombinant Hck-YEEI plus Nef, Z-Lyte FRET kinase assay; inhibition, % at 20 µM; 220,000 compounds, 0.68% hits; AID 463187;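 active = Hck-Nef kinase inhibition above about 50%, limit read from the data; inactive = inhibition below that limit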;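 also: 0% = DMSO with Hck plus Nef and 100% = Hck alone without Nef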
Target sequence (P08631 whole entry, looked up): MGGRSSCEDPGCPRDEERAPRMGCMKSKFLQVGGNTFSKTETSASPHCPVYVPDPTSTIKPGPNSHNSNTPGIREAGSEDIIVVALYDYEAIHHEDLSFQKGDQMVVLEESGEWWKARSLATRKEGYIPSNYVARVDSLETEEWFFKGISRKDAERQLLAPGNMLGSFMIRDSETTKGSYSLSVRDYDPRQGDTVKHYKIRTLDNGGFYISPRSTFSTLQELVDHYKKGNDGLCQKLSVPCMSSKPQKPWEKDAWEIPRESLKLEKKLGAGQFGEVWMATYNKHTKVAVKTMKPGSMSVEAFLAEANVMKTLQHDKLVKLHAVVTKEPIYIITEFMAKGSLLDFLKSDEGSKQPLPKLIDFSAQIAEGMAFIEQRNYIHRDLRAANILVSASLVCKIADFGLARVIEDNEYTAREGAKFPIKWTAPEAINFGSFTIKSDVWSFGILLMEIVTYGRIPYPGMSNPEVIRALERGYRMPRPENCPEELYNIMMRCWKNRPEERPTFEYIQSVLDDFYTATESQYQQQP
Runt-CBFb FRET: Runt domain-CBFb interaction inhibition | Q01196+Q13951 | Cerulean-Runt/Venus-CBFb FRET ratio 530/480, 1 h | inhibition, % at 20 µM | 220,000 compounds, 0.46% hits | AID 1496;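 active = inhibition over about 50% at 20 µM in the single-dose screen, limit read from the data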;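 also: 0% = DMSO wells and 100% = excess unlabeled CBFb competitor control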
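Schedule: protein complex preformed 1 h, compound exposure 1 h, room temperature, dark; test system: Cerulean-labeled Runt domain protein; amount: 100 nM per protein; buffer or medium: Tris 50 mM pH 7.5, KCl, K2SO4, 0.01% BSA; read-out: loss of energy transfer signal; detection: FRET fluorescence; controls: 5 µM unlabeled CBFb as full-inhibition high control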
RanGTP-Impb inh: inhibitors of RanGTP-importin-beta interaction, primary screen, biochemical, FRET, CFP-Ran, YFP-importin-beta, homogeneous; cell-free CFP-Ran/YFP-importin-beta FRET ratio; inhibition, % (concentration not given with the values); 300,000 compounds, 1.1% hits; AID 2216;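 active = more than half of the replicate wells show a fall in the fluorescence ratio signal beyond about 16%, limit read from the data, passing the limit was not always enough; inconclusive = exactly half of the replicate wells pass the set limit; inactive = fewer than half of replicates pass the limit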;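 also: 0% = DMSO wells and 100% = Ran loaded with GDP instead of GTP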
Runt-SMMHC FRET: blocks binding of human RUNX1 Runt domain to CBFb-SMMHC; inhibition, % at 20 µM; 220,000 compounds, 0.74% hits; Q01196+Q13951; Cerulean-Runt/Venus-CBFb-SMMHC FRET ratio 530/480, 1 h;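 active = mean inhibition across duplicate retests at 20 µM reaching about 50%, limit read from the data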;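 also: 0% = DMSO wells and 100% = wells with excess untagged CBFb-SMMHC; inhibitors lower the FRET ratio by blocking Runt binding to CBFb-SMMHC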
The depositor's hits bear a star; ? = inconclusive; nt = not tested or not shown. Most compounds without a hit are left out; they make up all but 1.8% or so of the library.

SMILES	Hck-Nef inh	Runt-CBFb FRET	RanGTP-Impb inh	Runt-SMMHC FRET
CCCCn1c(N)c(C(=O)OCC2CCCO2)c2nc3ccccc3nc21 (stereo not drawn)	25.7	41.3	?	105.7*
COc1ccc2c3c([nH]c2c1)C(C)=NCC3	-13.3	4.5	61.7*	72.6*
CC(C)CCn1c(=O)c(C(=O)NCc2ccc3c(c2)OCO3)c(O)c2ccccc21	nt	nt	2.1	nt
Nc1c(C(=O)NCCCc2ccccc2)c2nc3ccccc3nc2n1Cc1cccs1	7.4	4.8	66.4*	25.2
CCCCOCCCn1c(N)c(C(=O)OCCOC)c2nc3ccccc3nc21	30.1	44.4	?	103.4*
Cc1ccc(N2C(=O)NC(=O)/C(=C\c3ccc([N+](=O)[O-])o3)C2=O)cc1	50.2*	9.2	-3.0	-10.9
O=c1[nH]c(=O)n(C2CCCCC2)c(O)c1/C=C/C=Nc1ccccc1	26.9	-2.7	61.2*	81.1*
CCCn1c(C(=O)c2ccccc2)nc2ccccc21	28.6	0.0	-4.0	-2.1
CCCCn1c(NS(=O)(=O)c2ccc(C)cc2)c(C(=O)OCC)c2nc3ccccc3nc21	22.9	9.6	75.3*	58.5*
CCc1c(-c2ccccc2)nc2ccccc2c1C(=O)N1CCC2(CC1)OCCO2	nt	nt	2.9	nt
Cc1ccc(/C=C2\C(=O)NC(=S)N(c3ccccc3F)C2=O)s1	2.7	5.6	nt	12.5
N#CCCn1cc(C(=O)NCc2ccccc2)c(-c2ccc3c(c2)OCCO3)n1	1.2	0.1	6.9	3.0
CCCCCn1c(N)c(C(=O)NCCN2CCOCC2)c2nc3ccccc3nc21	46.2	1.4	60.5*	93.8*
CCOCCCn1c(N)c(C(=O)Nc2sc3c(c2C(=O)OC)CCCC3)c2nc3ccccc3nc21	3.1	40.6	2.8	136.7*
O=Cc1c(C(=O)O)n(Cc2ccc(F)cc2Cl)c2ccccc12	nt	nt	-2.3	nt
COc1ccccc1C1CC2CCC(C1OC(C)=O)N2Cc1ccccc1 (stereo not drawn)	nt	nt	0.4	nt
Cc1cc(Cc2c(O)[nH]c(=S)[nH]c2=O)ccc1OC(C)C	nt	nt	2.5	nt
N#CC1=C(N)Oc2cc(O)ccc2C1c1ccc2c(c1)OCO2 (stereo not drawn)	-28.8	20.6	66.6*	90.5*
CCOC(=O)c1c(NC(NC(=O)CF)C(Cl)(Cl)Cl)sc2c1CCCC2 (stereo not drawn)	2.8	1.9	0.4	4.8
O=C1/C(=C\c2ccc([N+](=O)[O-])cc2)N2CCC1CC2	3.4	0.9	6.6	0.2
COc1c(C=C2C(=O)NC(=O)NC2=O)c(CCN(C)C(=O)c2ccccc2)cc2c1OCO2	nt	nt	0.3	nt
Cc1ccc(N2C(=O)NC(=O)/C(=C\c3ccc(N4CCOCC4)cc3)C2=O)cc1	4.6	-4.6	-1.0	-25.8
O=C1NC(=O)N(CCC2=CCCCC2)C(=O)/C1=C\c1cccs1	50.5*	11.0	-4.2	9.9
CC(NC1=NCCS1)c1ccccc1 (stereo not drawn)	19.9	-0.5	-0.5	4.2
CN1CCCN(c2ccc([N+](=O)[O-])nc2)CC1	nt	nt	-4.9	nt
SMILES	Hck-Nef inh	Runt-CBFb FRET	RanGTP-Impb inh	Runt-SMMHC FRET
CCCCCn1c(N)c(C(=O)NCc2cccs2)c2nc3ccccc3nc21	19.4	3.1	55.7*	18.8
CCOC(=O)C1(CCc2ccccc2)CCN(CC(O)CO)CC1 (stereo not drawn)	nt	nt	-0.3	nt
CC(C)n1c(=O)c(C=Nc2ccc(F)cc2)c(O)n(Cc2ccco2)c1=O	2.0	8.3	5.5	3.8
Cc1cccn2c(=O)c3cc(C(=O)N4CCC5(CC4)OCCO5)n(C)c3nc12	54.4*	28.8	3.0	83.3*
Cc1ccc(-n2c(O)c(/C=C/C=Nc3ccccc3)c(=O)[nH]c2=O)cc1	0.1	19.1	68.1*	66.0*
CCOC(=O)c1nc2ccccc2c(=O)n1-c1ccc(C)cc1	0.0	2.1	6.6	-2.8
COC(=O)C1=C(c2cc3ccccc3o2)C[C@@H]2CC[C@H]1N2C(=O)NCCO	nt	nt	0.8	nt
O=c1[nH]c(=O)n(C2CCCCC2)c(O)c1C=Nc1ccc(N2CCOCC2)cc1	4.8	-56.6	1.2	80.6
COc1ccc(-n2c(O)c(/C=C/C=Nc3ccccc3)c(=O)[nH]c2=O)cc1	0.1	14.8	20.1*	50.6*
CN1CCN(c2nc3c(c(=O)[nH]2)CCC3)CC1	nt	nt	2.6	nt
CCCOC(=O)c1c(N)n(Cc2cccs2)c2nc3ccccc3nc12	11.9	40.1	?	107.5*
N=C1c2ccccc2CN1NC(=O)c1ccc(Br)cc1	-20.0	0.3	4.5	2.7
Cc1ccc(N2C(=O)NC(=O)C3(Cc4ccccc4N4CCCC43)C2=O)cc1 (stereo not drawn)	6.8	1.9	19.8*	-3.8
COc1cc(/C=C2/C(=O)NC(=O)N(c3ccccc3)C2=O)ccc1O	1.9	10.0	-4.8	30.3
CCCCCCC(Cl)(Cn1ccnc1)c1ccccc1 (stereo not drawn)	nt	nt	-4.3	nt
Nc1c(C(=O)NCc2ccco2)c2nc3ccccc3nc2n1Cc1ccccc1	24.5	67.7*	55.4*	76.0*
COc1ccc(CCNC(=O)c2c(N)n(CCN3CCOCC3)c3nc4ccccc4nc23)cc1OC	47.4	19.4	55.0*	45.7
Cc1nc2ccc(Cl)cc2c(=O)n1-c1cccc(Cl)c1	nt	nt	-7.1	nt
CC1CCCCC1NC(=O)CNC(=S)N1CC2CC(C1)c1cccc(=O)n1C2 (stereo not drawn)	nt	nt	-1.3	nt
Cc1ccc(/C=C2\C(=O)NC(=S)N(c3ccc(F)cc3)C2=O)s1	98.5*	nt	3.7	32.6
CN(C)c1ccc(/C=C2/C(=N\O)C3CCN2CC3)cc1	-7.8	1.2	56.9*	28.7
O=c1[nH]c(=O)n(-c2ccccc2)c(O)c1/C=C/C=Nc1ccccc1	2.6	45.7	58.0*	60.1*
COc1ccc(Cn2c(N)c(C(=O)NCc3ccco3)c3nc4ccccc4nc32)cc1	35.0	48.6	61.1*	99.7*
Cc1ccccc1N1CCN(C2CCCN(C(=O)Cc3c(C)noc3C)C2)CC1 (stereo not drawn)	nt	nt	4.0	nt
CC(Cc1ccc(O)cc1)NCC(O)c1cc(O)cc(O)c1 (stereo not drawn)	27.2	13.3	17.4*	6.8
SMILES	Hck-Nef inh	Runt-CBFb FRET	RanGTP-Impb inh	Runt-SMMHC FRET
Nc1c(C(=O)NCc2ccco2)c2nc3ccccc3nc2n1CCN1CCOCC1	34.3	40.6	46.4*	80.9*
Cc1cc(=O)oc2cc3c(cc12)CCCN3	nt	nt	84.4*	nt
CC(C)CCOC(=O)c1c(N)n(CC2CCCO2)c2nc3ccccc3nc12 (stereo not drawn)	16.2	22.2	11.2	64.8*
CCOC(=O)c1c(NC(=O)c2c(N)n(CCCOC)c3nc4ccccc4nc23)sc2c1CCCC2	0.3	68.8*	6.4	100.9*
O=C1NC(=O)N(c2ccccc2)C(=O)/C1=C/c1ccoc1	18.4	-49.2	nt	-144.5
O=C(NC(=S)N1C[C@H]2C[C@H](C1)c1cccc(=O)n1C2)c1ccc(Cl)cc1Cl	nt	nt	2.7	nt
CCCCn1c(N)c(C(=O)NCc2cccs2)c2nc3ccccc3nc21	29.8	nt	68.2*	76.5*
CCCCn1c(NC(=O)c2ccco2)c(C(=O)OCC)c2nc3ccccc3nc21	13.5	18.4	71.1*	60.4*

Source: PubChem (several laboratories)
